Calls of active or inactive are those of the source. The calls are words filed in the database; no cut-off is given here.
How the values were obtained:
Pseudomonas aeruginosa = assay: Induction of iron uptake in Pseudomonas aeruginosa PAD07 at 100 nM; assay type: functional, organism-based
Procedure, shortened: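 PAD07 P. aeruginosa cells lacking endogenous siderophores, OD600 1, incubated at 37 °C with 100 nM of the 55Fe(III)-loaded compound. Aliquots taken at several times were centrifuged, and cell-pellet 55Fe was measured as iron transported. Repeated with the protonophore CCCP at 0 °C to check TonB-dependent uptake versus passive diffusion.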

[1] = molecular target: T1, Fe(3+)-pyochelin receptor (Pseudomonas aeruginosa (strain ATCC 15692 / PAO1 / 1C / PRS 101 / LMG12228), UniProt P42512); assay: Displacement of Pch-55Fe(III) from Pseudomonas aeruginosa PAD07 FptA after 1 hr in presence of CCCP
T1 sequence (P42512 whole entry): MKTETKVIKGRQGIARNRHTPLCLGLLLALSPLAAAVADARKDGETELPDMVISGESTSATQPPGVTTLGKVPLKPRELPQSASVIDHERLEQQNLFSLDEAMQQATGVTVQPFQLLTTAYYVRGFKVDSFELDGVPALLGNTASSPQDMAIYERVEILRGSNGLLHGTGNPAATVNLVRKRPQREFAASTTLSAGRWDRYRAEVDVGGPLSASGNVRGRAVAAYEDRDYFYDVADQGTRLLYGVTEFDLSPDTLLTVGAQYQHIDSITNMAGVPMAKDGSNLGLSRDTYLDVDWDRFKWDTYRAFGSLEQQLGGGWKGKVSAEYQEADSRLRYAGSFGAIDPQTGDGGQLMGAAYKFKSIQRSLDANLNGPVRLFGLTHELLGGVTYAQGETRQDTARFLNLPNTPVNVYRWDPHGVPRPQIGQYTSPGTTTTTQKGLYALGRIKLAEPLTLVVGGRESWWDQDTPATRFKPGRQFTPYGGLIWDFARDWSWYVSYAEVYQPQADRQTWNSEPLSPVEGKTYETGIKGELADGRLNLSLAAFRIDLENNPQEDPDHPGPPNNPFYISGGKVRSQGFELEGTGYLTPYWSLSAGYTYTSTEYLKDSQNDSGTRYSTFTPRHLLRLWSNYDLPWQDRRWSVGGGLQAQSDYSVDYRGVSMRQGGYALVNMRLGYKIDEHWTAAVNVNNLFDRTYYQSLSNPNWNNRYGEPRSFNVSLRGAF
Procedure, shortened: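 PAD07 P. aeruginosa (mutant lacking pyochelin and pyoverdine), OD600 0.3, held 1 h at 0 °C in 50 mM Tris–HCl pH 8.0 with 200 µM CCCP to block uptake. Tracer 1 nM Pch-55Fe(III) competed by the Fe(III)-loaded compounds over […] range. Inhibition constant (Ki) derived from the competition.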

Row | Compound | Ki ([1]; read-out: Ki) | Ki [1] | Activity (Pseudomonas aeruginosa)
1 | CN1[C@@H]([C@H]2CSC(c3ccccc3O)=N2)SC[C@H]1C(=O)O | 2.2 nM |  | Active
2 | COc1ccccc1-c1nc(C2SC[C@@H](C(=O)O)N2C)cs1 (mixture of isomers) |  | Not Active | inactive
3 | CN1[C@@H](c2csc(-c3ccccc3O)n2)SC[C@H]1C(=O)O | 9.8 nM |  | Active
4 | COc1ccc(F)cc1-c1nc(C2SC[C@@H](C(=O)O)N2C)cs1 (mixture of isomers) | 1440 nM |  | inactive
5 | CN1C(c2csc(-c3ccc(O)cc3O)n2)SC[C@H]1C(=O)O (mixture of isomers) | 6.5 nM |  | Active
6 | COc1cc(O)ccc1-c1nc(C2SC[C@@H](C(=O)O)N2C)cs1 (mixture of isomers) |  | Not Active | inactive

Continued, in another order:

Row | Ki ([1]; read-out: Ki) | Ki [1] | Compound | Activity (Pseudomonas aeruginosa)
7 |  | Not Active | CN1C(c2csc(-c3cc(N)ccc3O)n2)SC[C@H]1C(=O)O (mixture of isomers) | inactive
8 | 460 nM |  | COc1ccc(N)cc1-c1nc(C2SC[C@@H](C(=O)O)N2C)cs1 (mixture of isomers) | inactive
9 | 11.3 nM |  | CN1C(c2csc(-c3ccc(N)cc3O)n2)SC[C@H]1C(=O)O (mixture of isomers) | Active

Reference: ChEMBL document CHEMBL3098095, “Synthesis and biological properties of thiazole-analogues of pyochelin, a siderophore of Pseudomonas aeruginosa” (Bioorg Med Chem Lett, 2014)
